In ChEMBL document CHEMBL4680373, “Evaluation of 5-(Trifluoromethyl)-1,2,4-oxadiazole-Based Class IIa HDAC Inhibitors for Huntington's Disease” (ACS Med Chem Lett, 2021):

Columns and labels:
[1] = Toxicity in CBAxC57BL/6J mouse assessed as effect on seizure at 10 to 100 mg/kg, po bid for 14.5 days; format: organism-based; settings: in vivo, 348 h, dose 10-100 mg/kg, time 14.5 day
Method in brief: (§1)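 R6/2 HD mice and wild-type littermates, male and female, were dosed orally b.i.d. at 10, 30 or 100 mg/kg or with vehicle for 14.5 days. Vehicle was 10% (w/v) hydroxypropyl-β-cyclodextrin in 50 mM citrate buffer. Body weight, body temperature, passive observations and active manipulation scores were recorded. Blood and brain were collected 2 h after the final dose.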

Cytochrome P450 3A4 = Cytochrome P450 3A4 (Homo sapiens, UniProt P08684); experiment: Inhibition of CYP3A4 in human liver microsomes using midazolam as substrate incubated for 15 mins by LC-MS/MS analysis; format: ADME
Chain of Cytochrome P450 3A4 (P08684 whole entry): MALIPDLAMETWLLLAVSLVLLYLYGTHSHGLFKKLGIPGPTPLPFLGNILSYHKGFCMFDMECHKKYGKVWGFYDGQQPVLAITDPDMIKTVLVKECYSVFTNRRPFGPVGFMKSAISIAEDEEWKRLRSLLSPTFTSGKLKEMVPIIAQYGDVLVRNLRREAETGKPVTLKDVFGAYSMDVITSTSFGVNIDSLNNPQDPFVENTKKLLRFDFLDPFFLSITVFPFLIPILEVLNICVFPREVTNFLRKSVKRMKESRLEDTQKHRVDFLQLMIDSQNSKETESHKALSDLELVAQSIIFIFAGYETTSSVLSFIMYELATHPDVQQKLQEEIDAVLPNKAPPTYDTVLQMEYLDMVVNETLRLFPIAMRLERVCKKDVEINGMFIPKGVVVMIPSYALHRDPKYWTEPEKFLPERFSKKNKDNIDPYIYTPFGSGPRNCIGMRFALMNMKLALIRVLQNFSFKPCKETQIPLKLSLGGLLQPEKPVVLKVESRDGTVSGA

[2] = In vivo inhibition of Class 1/2B HDAC in CBAxC57BL/6J mouse brain assessed as increase in global pan-acetylation at >=10 mg/kg, po bid for 14.5 days by dot blot technique; format: organism-based; settings: 348 h, time 14.5 day
Method in brief: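 R6/2 and wild-type littermate mice of both sexes were dosed orally b.i.d. for 14.5 days with 10, 30 or 100 mg/kg or vehicle (10% w/v hydroxypropyl-β-cyclodextrin in 50 mM citrate buffer). Half-brains were collected 2 h after the last dose. Dot blots measured global and H4K12 acetylation; Western blots measured H3, H4 and tubulin acetylation. Genotypes were pooled.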

[3] = In vivo inhibition of Class 1 HDAC in C57BL/6J mouse brain assessed as increase in histone H3/H4 acetylation administered orally via gavage measured after 2 hrs by western blot analysis; format: organism-based; settings: po, dose 10-100 mg/kg
Method in brief: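 Brain samples were taken 2 h after single oral gavage doses (10, 30, 100 mg/kg). Western blots probed H3, H4 and tubulin acetylation, each normalized to its own total-protein band. Comparison was against samples taken 5 min after a 10 mg/kg dose.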

[4] = Toxicity in CBAxC57BL/6J mouse assessed as effect on flat body posture at 10 to 100 mg/kg, po bid for 14.5 days; format: organism-based; settings: in vivo, 348 h, dose 10-100 mg/kg, time 14.5 day; method in brief: as §1
[5] = Plasma clearance in C57BL/6J mouse at 3.3 mg/kg, iv by LC-MS/MS analysis; format: ADME, organism-based
Method in brief: (§2)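 Fed male C57Bl/6 mice dosed once intravenously at 3.3 mg/kg and by oral gavage at 11.5 mg/kg. Compound levels were quantified to derive PK parameters.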

[6] = Metabolic stability of the compound in mouse blood; format: ADME, tissue-based
[7] = biological target: T1, Muscarinic acetylcholine receptor M3 (Homo sapiens, UniProt P20309); experiment: Displacement of [3H]4-DAMP from human recombinant M3 receptor incubated for 1 hr by radiometric scintillation counting analysis
Target sequence in this assay (P20309 whole entry): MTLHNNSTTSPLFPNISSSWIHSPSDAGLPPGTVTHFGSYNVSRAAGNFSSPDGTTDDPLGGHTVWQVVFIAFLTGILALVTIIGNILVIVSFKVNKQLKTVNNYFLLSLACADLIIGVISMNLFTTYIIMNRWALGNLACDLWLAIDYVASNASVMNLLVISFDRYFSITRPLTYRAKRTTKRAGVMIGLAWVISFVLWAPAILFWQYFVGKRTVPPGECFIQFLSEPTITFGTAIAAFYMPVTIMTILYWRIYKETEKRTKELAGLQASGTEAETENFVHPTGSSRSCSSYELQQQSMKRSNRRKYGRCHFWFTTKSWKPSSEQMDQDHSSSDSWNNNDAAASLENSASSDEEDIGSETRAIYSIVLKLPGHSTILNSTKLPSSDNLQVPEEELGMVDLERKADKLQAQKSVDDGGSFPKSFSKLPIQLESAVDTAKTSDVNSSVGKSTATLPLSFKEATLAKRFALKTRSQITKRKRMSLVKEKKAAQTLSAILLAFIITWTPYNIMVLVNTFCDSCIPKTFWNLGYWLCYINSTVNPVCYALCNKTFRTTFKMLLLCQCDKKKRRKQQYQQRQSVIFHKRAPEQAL

[8] = Volume of distribution in C57BL/6J mouse at 3.3 mg/kg, iv by LC-MS/MS analysis; format: ADME, organism-based; settings: in vivo; method in brief: as §2
[9] = biological target: Voltage-gated inwardly rectifying potassium channel KCNH2 (Homo sapiens, UniProt Q12809); experiment: Inhibition of human ERG
Chain of Voltage-gated inwardly rectifying potassium channel KCNH2 (Q12809 whole entry): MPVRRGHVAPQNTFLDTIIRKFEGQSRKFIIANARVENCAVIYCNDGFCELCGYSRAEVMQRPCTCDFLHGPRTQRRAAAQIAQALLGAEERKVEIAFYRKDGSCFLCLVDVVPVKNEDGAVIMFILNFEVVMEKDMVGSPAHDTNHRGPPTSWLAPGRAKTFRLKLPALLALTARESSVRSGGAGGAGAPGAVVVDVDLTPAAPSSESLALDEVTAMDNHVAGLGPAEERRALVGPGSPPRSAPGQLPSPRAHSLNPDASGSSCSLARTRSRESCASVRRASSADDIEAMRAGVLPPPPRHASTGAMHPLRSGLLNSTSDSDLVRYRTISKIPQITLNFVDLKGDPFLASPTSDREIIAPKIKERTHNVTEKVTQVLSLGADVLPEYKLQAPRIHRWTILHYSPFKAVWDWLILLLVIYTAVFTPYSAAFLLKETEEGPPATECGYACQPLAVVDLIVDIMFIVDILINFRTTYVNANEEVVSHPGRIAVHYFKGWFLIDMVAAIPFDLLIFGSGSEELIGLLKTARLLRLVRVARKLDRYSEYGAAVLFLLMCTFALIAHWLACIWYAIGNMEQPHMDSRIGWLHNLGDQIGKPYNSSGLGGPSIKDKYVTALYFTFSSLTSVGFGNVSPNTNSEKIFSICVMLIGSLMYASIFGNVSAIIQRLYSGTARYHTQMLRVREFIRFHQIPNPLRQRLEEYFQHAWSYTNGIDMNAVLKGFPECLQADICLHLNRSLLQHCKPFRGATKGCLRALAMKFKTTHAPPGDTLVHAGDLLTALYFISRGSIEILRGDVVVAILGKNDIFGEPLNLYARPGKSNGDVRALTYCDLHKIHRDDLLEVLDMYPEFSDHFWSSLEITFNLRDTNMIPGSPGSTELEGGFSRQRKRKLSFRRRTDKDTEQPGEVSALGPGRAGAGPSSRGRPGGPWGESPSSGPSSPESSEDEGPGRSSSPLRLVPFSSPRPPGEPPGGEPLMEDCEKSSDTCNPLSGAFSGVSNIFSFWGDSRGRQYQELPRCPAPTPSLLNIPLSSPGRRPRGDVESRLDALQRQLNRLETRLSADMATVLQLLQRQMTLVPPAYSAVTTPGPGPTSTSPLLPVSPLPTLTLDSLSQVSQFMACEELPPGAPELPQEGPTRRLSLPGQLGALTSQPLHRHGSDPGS
Method in brief: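 hERG affinity was measured on the IonWorks automated electrophysiology platform and reported as Kd.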

[10] = Toxicity in CBAxC57BL/6J mouse assessed as effect on tail tremor at 10 to 100 mg/kg, po bid for 14.5 days; format: organism-based; settings: in vivo, 348 h, dose 10-100 mg/kg, time 14.5 day; method in brief: as §1
Cytochrome P450 1A2 = Cytochrome P450 1A2 (Homo sapiens, UniProt P05177); experiment: Inhibition of CYP1A2 in human liver microsomes using phenacetin as substrate incubated for 30 mins by LC-MS/MS analysis; format: ADME
Chain of Cytochrome P450 1A2 (P05177 whole entry): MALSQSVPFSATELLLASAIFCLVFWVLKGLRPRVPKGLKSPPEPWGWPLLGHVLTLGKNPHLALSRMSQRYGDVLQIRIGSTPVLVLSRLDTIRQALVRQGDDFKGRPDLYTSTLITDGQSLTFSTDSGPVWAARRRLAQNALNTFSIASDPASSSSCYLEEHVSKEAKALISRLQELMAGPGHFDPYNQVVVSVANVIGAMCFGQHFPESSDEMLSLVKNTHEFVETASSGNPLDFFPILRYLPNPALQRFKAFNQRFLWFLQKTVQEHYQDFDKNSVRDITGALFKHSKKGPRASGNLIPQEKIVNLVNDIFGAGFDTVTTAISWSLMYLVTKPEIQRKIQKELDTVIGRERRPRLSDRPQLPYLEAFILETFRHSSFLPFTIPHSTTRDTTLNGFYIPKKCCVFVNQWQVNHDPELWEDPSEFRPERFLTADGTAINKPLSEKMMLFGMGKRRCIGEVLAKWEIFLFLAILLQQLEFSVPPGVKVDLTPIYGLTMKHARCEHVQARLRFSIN

[11] = biological target: T1, Muscarinic acetylcholine receptor M3; experiment: Displacement of [3H]4-DAMP from human recombinant M3 receptor at 10 uM incubated for 1 hr by radiometric scintillation counting analysis
Method in brief: (§3)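 Broad selectivity panel of binding, cellular, functional and enzymatic assays run by a contract lab. Each test was done at a single 10 μM concentration and reported as percent inhibition.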
Target sequence in this assay (P20309 whole entry, looked up): as the sequence (P20309 whole entry) above

Cytochrome P450 2D6 = Cytochrome P450 2D6 (Homo sapiens, UniProt P10635); experiment: Inhibition of CYP2D6 in human liver microsomes using dextromethorphan as substrate incubated for 15 mins by LC-MS/MS analysis; format: ADME
Chain of Cytochrome P450 2D6 (P10635 whole entry): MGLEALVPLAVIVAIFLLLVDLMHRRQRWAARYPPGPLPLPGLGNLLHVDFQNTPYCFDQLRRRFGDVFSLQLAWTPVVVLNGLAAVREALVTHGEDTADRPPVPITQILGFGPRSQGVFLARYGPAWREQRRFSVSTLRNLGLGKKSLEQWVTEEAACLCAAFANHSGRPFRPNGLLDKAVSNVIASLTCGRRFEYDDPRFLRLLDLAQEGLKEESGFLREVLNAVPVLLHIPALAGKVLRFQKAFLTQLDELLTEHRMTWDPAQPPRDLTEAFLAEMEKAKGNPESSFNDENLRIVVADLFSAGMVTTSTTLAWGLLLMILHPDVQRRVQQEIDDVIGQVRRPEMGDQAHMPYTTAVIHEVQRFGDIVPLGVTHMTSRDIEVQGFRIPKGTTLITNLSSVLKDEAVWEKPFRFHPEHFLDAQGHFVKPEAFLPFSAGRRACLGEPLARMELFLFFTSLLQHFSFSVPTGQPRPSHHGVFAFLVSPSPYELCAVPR

[12] = biological target: Muscarinic acetylcholine receptor M1 (Homo sapiens) (UniProt P11229); experiment: Displacement of [3H]pirenzapine from human recombinant M1 receptor at 10 uM incubated for 1 hr by radiometric scintillation counting analysis; method in brief: as §3
Chain of Muscarinic acetylcholine receptor M1 (Homo sapiens) (P11229 whole entry): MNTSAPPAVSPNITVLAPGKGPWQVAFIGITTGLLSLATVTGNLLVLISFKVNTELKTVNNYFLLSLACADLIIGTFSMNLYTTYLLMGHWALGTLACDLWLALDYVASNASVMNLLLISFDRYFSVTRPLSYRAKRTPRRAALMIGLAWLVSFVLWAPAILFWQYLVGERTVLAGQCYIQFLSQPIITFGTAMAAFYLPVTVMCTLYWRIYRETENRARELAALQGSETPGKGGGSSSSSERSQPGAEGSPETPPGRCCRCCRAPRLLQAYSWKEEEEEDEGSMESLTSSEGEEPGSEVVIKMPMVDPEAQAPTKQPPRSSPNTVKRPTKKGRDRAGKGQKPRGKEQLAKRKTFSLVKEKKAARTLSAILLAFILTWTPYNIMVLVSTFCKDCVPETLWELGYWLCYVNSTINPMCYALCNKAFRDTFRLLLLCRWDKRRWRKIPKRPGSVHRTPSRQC

C[C@H](CN1CCC[C@@H]1C)NC(=O)c1ccc(-c2noc(C(F)(F)F)n2)cc1
Activity [1]: Non-Toxic | IC50 (Cytochrome P450 3A4): > 50 µM | Activity [2]: Toxic | Activity [3]: Toxic | Activity [4]: Non-Toxic | clearance [5]: 4.2 L/h/kg | Stabilty [6]: Stable | Kd [7]: > 5 µM | Vd [8]: 3.8 L/kg | Kd [9]: 3.9 µM | Activity [10]: Non-Toxic | IC50 (Cytochrome P450 1A2): > 50 µM | inhibition [11]: > 80% | IC50 (Cytochrome P450 2D6): > 50 µM | inhibition [12]: > 80%
